Source: PubChem BioAssay
PostGolgi yeast = growth inhibition of a yeast mutant, post-Golgi transport screen. post-Golgi transport phenotypic cell assay. inhibition, % at 10 µM. 0.9% of 98,000 active. AID 739;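 also: yeast cells grown in 1536-well plates; yeast grown about 18 h at 30C before absorbance read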
PostGolgi ctrl = yeast control strain growth, post-Golgi counter-screen; efflux-deficient yeast background strain, growth absorbance A615, 16 h; inhibition, % at 10 µM; 5% of 98,000 active; AID 738
Yeast lifespan up = extends the lifespan of yeast; S. cerevisiae growth with nicotinamide, OD615; deaD strain in restrictive glucose medium; inhibition of the nicotinamide effect, % at 10 µM; 0.68% of 130,000 active; AID 775;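 active = inhibition above a set limit, placed 3 SD over the median of all compounds, cut at about 26% in these data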
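assay system = DeaD-strain S. cerevisiae | buffer or medium = restrictive glucose medium | reagent = 1.5 mM nicotinamide | compound = 10 µM single point, 0.25% DMSO | incubation = 48 h compound exposure at 30 °C, humidified | signal = OD615 measurement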
Yeast growth inh = yeast BB579 growth reduction in restrictive medium; S. cerevisiae BB579 growth, OD615, 48 h; inhibition, % at 10 µM; 0.51% of 140,000 active; AID 804;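 active = inhibition above a set limit, 3 SD over the mean compound inhibition, cut at about 44% in these data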
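Assay system – yeast BB579 (DeaD) · Dosing – single compound dose of 10 µM, 0.25% DMSO final · Detection – OD615 turbidity measurement · Buffer or medium – CSMM-D restrictive synthetic medium containing dextrose (glucose) · Benchmarks – positive control amphotericin B 10 µg/mL · Incubation – 48 h exposure, 30 °C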
Hits are given with their value. Only a selection was taken, and hits are over-represented in it overall. Rule as the data show it, unless noted: active = inhibition above about 30%; inactive = the rest.

Screening C=CCn1c(N)c(C(=O)NCc2ccco2)sc1=S returned PostGolgi yeast inactive, PostGolgi ctrl inactive, Yeast lifespan up inactive and Yeast growth inh inactive.
CCNC(=S)N1CCC(c2nc3ccccc3s2)CC1 was read as PostGolgi yeast inactive, PostGolgi ctrl 44, Yeast lifespan up inactive and Yeast growth inh inactive.
Screening CCOC(=O)CSc1nc2c(c(=O)[nH]c(=O)n2C)n1CCCc1ccccc1 returned PostGolgi yeast inactive, PostGolgi ctrl inactive, Yeast lifespan up inactive and Yeast growth inh inactive.
For COc1ccc(C2=NOC(C(=O)NCCCn3ccnc3)C2)cc1 (configuration not stated) the results were PostGolgi yeast inactive, PostGolgi ctrl inactive, Yeast lifespan up inactive and Yeast growth inh inactive.
Cc1ccc(CNc2nc3ccccc3s2)s1 was read as PostGolgi yeast inactive, PostGolgi ctrl inactive, Yeast lifespan up 32.4 and Yeast growth inh inactive.
Screening Cc1ccc(NC(=O)C2CC(=O)N(c3ccc4c5c(cccc35)CC4)C2)cc1 (configuration not stated) returned PostGolgi yeast inactive, PostGolgi ctrl 30.6, Yeast lifespan up inactive and Yeast growth inh inactive.
For Cc1ccc2cccc(Oc3nnnn3-c3ccccc3)c2n1 the results were PostGolgi yeast inactive, PostGolgi ctrl 30, Yeast lifespan up inactive and Yeast growth inh inactive.
For O=[N+]([O-])c1ccc(Sc2nc3ccccc3o2)c([N+](=O)[O-])c1 the results were PostGolgi yeast inactive, PostGolgi ctrl 91.2, Yeast lifespan up inactive and Yeast growth inh 98.9.
For CC(C)N1C(=O)CCC1C(=O)O (configuration not stated) the results were Yeast lifespan up inactive and Yeast growth inh inactive.
Screening Cc1ccc(-c2nc(N)c3c(-c4ccc(C)cc4)nn(C(C)(C)C)c3n2)cc1 returned PostGolgi yeast inactive, PostGolgi ctrl inactive, Yeast lifespan up inactive and Yeast growth inh inactive.
`COC(=O)C(/C=N/OCc1ccc([N+](=O)[O-])cc1)NC(=O)c1cccc(Cl)c1` (configuration not stated) gave PostGolgi yeast inactive, PostGolgi ctrl inactive, Yeast lifespan up inactive and Yeast growth inh inactive.
COc1oc(-c2ccccc2)nc1C(F)(F)F was read as PostGolgi yeast inactive, PostGolgi ctrl inactive, Yeast lifespan up inactive and Yeast growth inh inactive.
For COc1ccc(-c2cc(-c3ccccc3O)[nH]n2)cc1 the results were PostGolgi yeast inactive, PostGolgi ctrl inactive, Yeast lifespan up inactive and Yeast growth inh 76.
For CCCn1c(=O)c(C(=O)NCc2ccncc2)c(O)c2ccccc21 the results were PostGolgi yeast inactive, PostGolgi ctrl inactive, Yeast lifespan up 28 and Yeast growth inh inactive.
CC1(c2ccccc2)NC(=O)N(CC(=O)Nc2cccc(C#N)c2)C1=O (configuration not stated) was read as PostGolgi yeast inactive, PostGolgi ctrl inactive, Yeast lifespan up inactive and Yeast growth inh inactive.
`O=C(NC1CCCCCCC1)C1CCN(c2nc3ccccc3o2)CC1` gave PostGolgi yeast inactive, PostGolgi ctrl 66, Yeast lifespan up inactive and Yeast growth inh inactive.
For CC1(C)NC(=O)N(CNc2cc(Cl)ccc2Cl)C1=O the results were PostGolgi yeast inactive, PostGolgi ctrl inactive, Yeast lifespan up inactive and Yeast growth inh inactive.
COc1ccc(CNC(=O)C(c2ccco2)N(C(=O)CNS(=O)(=O)c2ccccc2)c2ccccc2C)cc1 (configuration not stated) was read as Yeast lifespan up inactive and Yeast growth inh inactive.
Screening O=C(O)c1cc(Cl)ccc1NC(=O)C1CCCO1 (configuration not stated) returned PostGolgi yeast inactive, PostGolgi ctrl inactive, Yeast lifespan up inactive and Yeast growth inh inactive.
Cc1cc(N2CCC(C(=O)NC3CC3)CC2)nc(-c2ccccc2)n1 was read as PostGolgi yeast inactive, PostGolgi ctrl inactive, Yeast lifespan up inactive and Yeast growth inh inactive.
Screening O=C(CCC1CCCC1)c1c(O)c2ccccc2oc1=O returned PostGolgi yeast inactive, PostGolgi ctrl inactive, Yeast lifespan up 33 and Yeast growth inh inactive.
Cn1c(Cl)c(/C=N/OC(=O)c2cccc(Cl)c2)c2ccccc21 was read as PostGolgi yeast inactive, PostGolgi ctrl inactive, Yeast lifespan up inactive and Yeast growth inh inactive.
Screening Cc1ccc(N2CCOCC2)c2c1C(=O)c1ccccc1C2=O returned Yeast lifespan up inactive and Yeast growth inh 63.
CCOc1ccccc1N1CCN(C(=O)c2cc3c(s2)CCC3)CC1 was read as PostGolgi yeast inactive, PostGolgi ctrl 40, Yeast lifespan up inactive and Yeast growth inh inactive.
For Cc1cc(NCCN2CCOCC2)n2ncc(-c3ccccc3)c2n1 the results were PostGolgi yeast inactive, PostGolgi ctrl inactive, Yeast lifespan up 42 and Yeast growth inh inactive.
`O=C(CSc1n[nH]c(-c2ccc(S(=O)(=O)NC3CCCCC3)cc2)n1)N1CCCC1` gave PostGolgi yeast inactive, PostGolgi ctrl 32, Yeast lifespan up inactive and Yeast growth inh inactive.
CCOC(=O)c1cc(-c2ccc(OC)cc2F)nc2c1c(C)nn2CCC#N was read as PostGolgi yeast inactive, PostGolgi ctrl 45, Yeast lifespan up inactive and Yeast growth inh inactive.
Screening COc1cc2c(cc1OC)CN(C(=O)CCCOc1ccc(Cl)cc1Cl)CC2 returned PostGolgi yeast inactive, PostGolgi ctrl 38.4, Yeast lifespan up inactive and Yeast growth inh inactive.
O=C(CN1CCN(S(=O)(=O)c2ccc3ccccc3c2)CC1)Nc1ccc2c(c1)CCC2 was read as Yeast lifespan up inactive and Yeast growth inh inactive.
`N=c1c2c(-c3ccccc3)c(-c3ccccc3)n(Cc3ccccc3)c2ncn1CCCn1ccnc1` gave PostGolgi yeast 94.5, PostGolgi ctrl 77.1, Yeast lifespan up inactive and Yeast growth inh inactive.
CCCCCn1c(Sc2ncccn2)nc2c1c(=O)[nH]c(=O)n2C was read as PostGolgi yeast inactive, PostGolgi ctrl inactive, Yeast lifespan up inactive and Yeast growth inh inactive.
Screening O=C(COC(=O)C1(c2ccc(F)cc2)CCCC1)NC1CC1 returned PostGolgi yeast inactive, PostGolgi ctrl inactive, Yeast lifespan up inactive and Yeast growth inh inactive.
O=C(COc1ccc(Cl)cc1)NCCSCc1cccc(Cl)c1 was read as PostGolgi yeast inactive, PostGolgi ctrl 39, Yeast lifespan up inactive and Yeast growth inh inactive.
Screening CO/N=C(/CS(=O)Cc1ccccc1Cl)c1ccc(Cl)cc1Cl (configuration not stated) returned PostGolgi yeast inactive, PostGolgi ctrl 30, Yeast lifespan up inactive and Yeast growth inh inactive.
CCN(CC)S(=O)(=O)c1cccc2nsnc12 was read as PostGolgi yeast inactive, PostGolgi ctrl 49, Yeast lifespan up inactive and Yeast growth inh inactive.
O=C(CSc1ccc(F)cc1)N1CCC(c2nc3ccccc3s2)CC1 was read as PostGolgi yeast inactive, PostGolgi ctrl inactive, Yeast lifespan up inactive and Yeast growth inh inactive.
Cc1cccc(N=Nc2c(N)n[nH]c2-c2ccc(Cl)cc2)c1 was read as PostGolgi yeast inactive, PostGolgi ctrl 33.6, Yeast lifespan up inactive and Yeast growth inh inactive.
For CC(=O)Nc1ccc(NC(=S)NC(=O)c2ccc([N+](=O)[O-])cc2)cc1 the results were Yeast lifespan up inactive and Yeast growth inh inactive.
Screening O=C1CC(=O)N(c2ccccc2)N1c1ccccc1 returned Yeast lifespan up 28.0 and Yeast growth inh inactive.
O=C(CC1(C(F)(F)F)OCCO1)Nc1ccc2c(c1)OCO2 was read as PostGolgi yeast inactive, PostGolgi ctrl inactive, Yeast lifespan up inactive and Yeast growth inh inactive.
For CC(=O)Nc1nc2ccccc2n1CCOc1ccccc1 the results were PostGolgi yeast inactive, PostGolgi ctrl inactive, Yeast lifespan up inactive and Yeast growth inh inactive.
